From ChEMBL document CHEMBL2390835, “Synthesis and antimalarial testing of neocryptolepine analogues: addition of ester function in SAR study of 2,11-disubstituted indolo[2,3-b]quinolines” (Eur J Med Chem, 2013)

Tests used:
[1] = Selectivity index, ratio of IC50 for rat L6 cells to IC50 for chloroquine-sensitive erythrocytic stage of Plasmodium falciparum NF54; assay type: toxicity, cell-based; conditions: read-out: Ratio IC50
Outline: (§1)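 IC50 in rat L6 skeletal myoblasts divided by the antiplasmodial IC50 for the named strain. L6 cells were seeded at 4000 per well in RPMI 1640 with L-glutamine and 10% FBS and exposed to eleven 3-fold dilutions from 100 to 0.002 µg/mL for 70 h. Alamar Blue was then added for 2 h and fluorescence read at ex 536 / em 588 nm. IC50 by linear regression of the sigmoidal curves.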

[2] = Inhibition of beta-haematin formation after 5 to 6 hrs by UV-vis spectamax plate reader analysis; assay type: functional
Outline: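 Detergent-mediated assay: compounds from DMSO stocks (20, 2, 0.4 mM) in duplicate, 0–1000 µM final. Added water and NP-40, then haematin at 100 µM final in 0.5 M acetate buffer pH 4.8. Incubated at 37 °C for 5–6 h. Pyridine added to 5% v/v final in HEPES pH 7.4 with acetone. Haem–pyridine absorbance read (405 nm). IC50 from sigmoidal fits.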

[3] = system: Plasmodium falciparum; assay: Resistance index, ratio of IC50 for chloroquine-resistant erythrocytic stage of Plasmodium falciparum K1 to IC50 for chloroquine-sensitive erythrocytic stage of Plasmodium falciparum NF54; assay type: functional
[4] = Selectivity index, ratio of IC50 for rat L6 cells to IC50 for chloroquine-resistant erythrocytic stage of Plasmodium falciparum K1; assay type: toxicity, cell-based; conditions: read-out: Ratio IC50; outline: as §1
[5] = system: Plasmodium falciparum; assay: Antimalarial activity against chloroquine-resistant erythrocytic stage of Plasmodium falciparum K1 infected in human red blood cells assessed as growth inhibition after 48 hrs by [3H]-hypoxanthine incorporation assay; assay type: functional, organism-based
Outline: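 Erythrocytic P. falciparum in RPMI 1640 without hypoxanthine, with HEPES, NaHCO3, neomycin, Albumax, and human A+ red cells at 2.5% haematocrit and 0.3% parasitaemia. Compounds from a 10 mg/mL DMSO stock, eleven 3-fold dilutions from 100 to 0.002 µg/mL. Incubated 48 h at 37 °C (4% CO2, 3% O2), then 3H-hypoxanthine added for 24 h more. Cells harvested and counted by scintillation. IC50 by linear regression of the sigmoidal curves, mean of two independent assays.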

[6] = system: L6; assay: Cytotoxicity against rat L6 cells assessed as growth inhibition after 70 hrs by Alamar blue staining-based inverted microscopic analysis; assay type: cell-based; conditions: L6, 70 h
Outline: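 L6 rat skeletal myoblasts, 4000 cells/well in RPMI 1640 with 1% L-glutamine (200 mM) and 10% FBS. Eleven 3-fold dilutions spanning 100 to 0.002 µg/mL. After 70 h, Alamar Blue added for 2 h more. Fluorescence read at ex 536/em 588 nm. IC50 from sigmoidal dose–inhibition curves by linear regression.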

[7] = system: Plasmodium falciparum; assay: Antimalarial activity against chloroquine-sensitive erythrocytic stage of Plasmodium falciparum NF54 infected in human red blood cells assessed as growth inhibition after 72 hrs by [3H]-hypoxanthine incorporation assay
[8] = Solubility of the compound in water; assay type: physicochemical; conditions: buffer
[9] = system: Plasmodium berghei; assay: Antimalarial activity against Plasmodium berghei infected in Swiss mouse assessed as reduction in parasitaemia at 20 mg/kg, ip administered for 4 days measured on day 7 by FACS analysis relative to control; assay type: functional; parameters: scale not given: the % may be the effect or the level left; conditions: route intraperitoneal
Outline: (§2)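 Intraperitoneal dosing at 20 mg/kg daily for four consecutive days. Parasitaemia read on day 4 and day 7. Activity is the difference between mean percent parasitaemia of the control group (n = 5 mice) and the treated group, expressed as a percent of control.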

[10] = system: Plasmodium berghei; assay: Antimalarial activity against Plasmodium berghei infected in Swiss mouse assessed as reduction in parasitaemia at 20 mg/kg, ip administered for 4 days measured on day 4 post last dose by FACS analysis relative to control; assay type: functional; parameters: scale not given: the % may be the effect or the level left; conditions: route intraperitoneal; outline: as §2

SMILES | selectivity ratio [1] | IC50 [2] [nM] | Ratio IC50 [3] | selectivity ratio [4] | IC50 [5] [nM] | IC50 [6] [nM] | IC50 [7] [nM] | solubility [8] | Activity [9] [%] | Activity [10] [%]
Cn1c2nc3ccccc3c-2c(NCCCN)c2ccccc21 | 3.5 |  |  |  |  |  |  |  |  | 
COC(=O)c1ccc2c(c1)c(NCCCNC(=O)Nc1ccccc1)c1c3cc(Br)ccc3nc-1n2C | 157 | 10100 | 2.75 | 56.9 | 19.7 | 1120 | 7.15 |  |  | 
Cn1c2nc3ccc(Br)cc3c-2c(NCCCNC(=O)Nc2ccccc2)c2cc(Cl)ccc21 | 73 | 17800 | 3 | 24.3 | 16.8 | 408 | 5.59 |  |  | 
COC(=O)c1ccc2nc3n(C)c4ccc(Br)cc4c(NCCCN)c-3c2c1 | 361 | 11500 |  |  |  | 819 | 2.27 |  |  | 
COC(=O)c1ccc2c(c1)c(NCCCN)c1c3cc(Br)ccc3nc-1n2C | 232 | 10200 | 3.5 | 66 | 15.9 | 1050 | 4.54 |  |  | 
Cn1c2nc3ccc(Br)cc3c-2c(NCCCN)c2cc(Cl)ccc21 | 186 | 30100 | 8.89 | 20.9 | 19.2 | 401 | 2.16 |  |  | 
Cn1c2nc3ccc(C(=O)O)cc3c-2c(NCCCN)c2ccccc21 | 66.8 |  |  |  |  | 113000 | 1690 | soluble |  | 
CN(C)CCNc1c2c3cc(C(=O)O)ccc3nc-2n(C)c2ccccc12 | 7.84 |  |  |  |  | 20000 | 2550 | soluble |  | 
CN(C)CCCNc1c2c3cc(C(=O)O)ccc3nc-2n(C)c2ccccc12 | 30.6 |  |  |  |  | 66200 | 2160 | soluble |  | 
COC(=O)c1ccc2c(c1)c(NCCCNC(=O)Nc1ccccc1)c1c3ccccc3nc-1n2C | 181 | 23000 | 13.5 | 13.4 | 56.1 | 754 | 4.16 |  |  | 
COC(=O)c1ccc2c(c1)c(NCCCNC(=S)Nc1ccccc1)c1c3ccccc3nc-1n2C | 321 | 15700 | 8.89 | 36.1 | 16.1 | 581 | 1.81 |  |  | 
COC(=O)c1ccc2nc3n(C)c4ccccc4c(NCCCNC(=O)Nc4ccccc4)c-3c2c1 | 178 | 12800 | 4.71 | 37.7 | 68.4 | 2580 | 14.5 |  |  | 
COC(=O)c1ccc2nc3n(C)c4ccccc4c(NCCCNC(=S)Nc4ccccc4)c-3c2c1 | 467 | 10800 | 10.7 | 43.8 | 64.4 | 2820 | 6.03 |  |  | 
COC(=O)c1ccc2nc3n(C)c4ccc(C(=O)OC)cc4c(NCCCNC(=O)Nc4ccccc4)c-3c2c1 | 1590 | 4600 | 2.44 | 650 | 40.8 | 26500 | 16.7 |  |  | 
COC(=O)c1ccc2nc3n(C)c4ccc(C(=O)OC)cc4c(NCCCNC(=S)Nc4ccccc4)c-3c2c1 | 43.5 | 7500 | 3.5 | 12.4 | 50.4 | 627 | 14.4 |  |  | 
COC(=O)c1ccc2nc3n(C)c4ccc(Cl)cc4c(NCCCNC(=O)Nc4ccccc4)c-3c2c1 | 246 | 14900 | 1.71 | 143 | 23.3 | 3340 | 13.6 |  |  | 
COC(=O)c1ccc2nc3n(C)c4ccc(Br)cc4c(NCCCNC(=O)Nc4ccccc4)c-3c2c1 | 837 | 16000 |  |  |  | 6740 | 8.05 |  |  | 
COC(=O)c1ccc2nc3n(C)c4ccccc4c(N4CCCN(C)CC4)c-3c2c1 | 8.25 | 106000 |  |  |  | 6190 | 750 |  |  | 
COC(=O)c1ccc2nc3n(C)c4ccccc4c(N4CCOCC4)c-3c2c1 | 2.15 | 55500 |  |  |  | 3810 | 1770 |  |  | 
COC(=O)c1ccc2c(c1)c(NCCCN)c1c3ccccc3nc-1n2C | 40.7 | 104000 | 2.67 | 15.2 | 22.1 | 337 | 8.28 |  | 72.5 | 33.4
COC(=O)c1ccc2nc3n(C)c4ccc(C(=O)OC)cc4c(NCCCN)c-3c2c1 | 146 | 13000 | 1.25 | 117 | 11.9 | 1390 | 9.52 |  |  | 
COC(=O)c1ccc2nc3n(C)c4ccc(Cl)cc4c(NCCCN)c-3c2c1 | 56.4 | 25400 | 2.67 | 21.1 | 20.2 | 427 | 7.57 |  |  | 
COC(=O)c1ccc2nc3n(C)c4ccccc4c(NCCCCN)c-3c2c1 | 7.81 |  |  |  |  | 436 | 55.8 |  |  | 
COC(=O)c1ccc2nc3n(C)c4ccccc4c(NCCN(C)C)c-3c2c1 | 7.41 | 51500 |  |  |  | 315 | 42.5 |  |  | 
COC(=O)c1ccc2nc3n(C)c4ccccc4c(NCCCN(C)C)c-3c2c1 | 8.05 | 62500 |  |  |  | 268 | 33.3 |  |  | 
COC(=O)c1ccc2nc3n(C)c4ccccc4c(NCCCO)c-3c2c1 |  | 123000 |  |  |  | 639 | 278 |  |  | 
CCN(CC)CCCC(C)Nc1ccnc2cc(Cl)ccc12 (configuration not stated) [CHLOROQUINE] |  | 18400 |  |  |  |  |  |  |  | 
Cn1c2nc3ccccc3c-2cc2ccccc21 [NEOCRYPTOLEPINE] | 2 |  | 1.07 | 1.88 |  |  |  |  |  | 
